In experiment [1] the test system is Candida albicans. Briefly: Antifungal activity against Candida albicans ATCC 10231 at <100 ug/ml at pH 7 after 20 h in absence of 10% beef serum.
Experiment [2] relates to Aspergillus niger. The experiment in a line: Antifungal activity against Aspergillus niger ATCC 1004 at <100 ug/ml at pH 5.6 after 5 days in presence of 10% beef serum. The class given is functional, organism-based. An outline of the steps:
(§1)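 Agar-dilution MIC in Sabouraud dextrose agar at pH 5.6 or 7.0, with or without 10% beef serum. Plates were incubated at 28 °C for 5 days. MIC is the lowest concentration (µg/mL) giving 100% inhibition. Steps were 1 µg/mL up to 10, 2 µg/mL from 10–20, and 10 µg/mL from 20–100; 100 µg/mL was the top level, and no inhibition there is scored as >100.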

In experiment [3] the test system is Mucor mucedo. Briefly: Antifungal activity against Mucor mucedo ATCC 7941 at <100 ug/ml at pH 7 after 20 h in absence of 10% beef serum.
In experiment [4] the test system is Trichophyton mentagrophytes. Briefly: Antifungal activity against Trichophyton mentagrophytes ATCC 9129 at <100 ug/ml at pH 5.6 after 5 days in absence of 10% beef serum. Format: functional, organism-based. Put shortly: as §1
Experiment [5] has as its system Aspergillus niger. Briefly: Antifungal activity against Aspergillus niger ATCC 1004 at <100 ug/ml at pH 7 after 5 days in presence of 10% beef serum. The class given is functional, organism-based. Put shortly: as §1
The subject of experiment [6] is Trichophyton mentagrophytes. The experiment in a line: Antifungal activity against Trichophyton mentagrophytes ATCC 9129 at <100 ug/ml at pH 5.6 after 5 days in presence of 10% beef serum. Format: functional, organism-based. An outline of the steps:
as §1

Experiment [7] concerns Mucor mucedo. Briefly: Antifungal activity against Mucor mucedo ATCC 7941 at <100 ug/ml at pH 5.6 after 20 h in presence of 10% beef serum.
For experiment [8], the system named is Trichophyton mentagrophytes. Briefly: Antifungal activity against Trichophyton mentagrophytes ATCC 9129 at <100 ug/ml at pH 7 after 5 days in absence of 10% beef serum. The class given is functional, organism-based. An outline of the steps:
as §1

The test system of experiment [9] is Trichophyton mentagrophytes. Briefly: Antifungal activity against Trichophyton mentagrophytes ATCC 9129 at <100 ug/ml at pH 7 after 5 days in presence of 10% beef serum. Format: functional, organism-based. An outline of the steps: as §1
The subject of experiment [10] is Mucor mucedo. Briefly: Antifungal activity against Mucor mucedo ATCC 7941 at <100 ug/ml at pH 7 after 20 h in presence of 10% beef serum.
In experiment [11] the test system is Candida albicans. Briefly: Antifungal activity against Candida albicans ATCC 10231 at <100 ug/ml at pH 5.6 after 20 h in presence of 10% beef serum.
Experiment [12] deals with Candida albicans. Briefly: Antifungal activity against Candida albicans ATCC 10231 at <100 ug/ml at pH 7 after 20 h in presence of 10% beef serum.
Experiment [13] has as its system Mucor mucedo. The experiment in a line: Antifungal activity against Mucor mucedo ATCC 7941 at <100 ug/ml at pH 5.6 after 20 h in absence of 10% beef serum.
For experiment [14], the system named is Aspergillus niger. The experiment in a line: Antifungal activity against Aspergillus niger ATCC 1004 at <100 ug/ml at pH 5.6 after 5 days in absence of 10% beef serum. Format: functional, organism-based. Put shortly: as §1
In experiment [15] the test system is Candida albicans. Briefly: Antifungal activity against Candida albicans ATCC 10231 at <100 ug/ml at pH 5.6 after 20 h in absence of 10% beef serum.
In experiment [16] the test system is Aspergillus niger. The experiment in a line: Antifungal activity against Aspergillus niger ATCC 1004 at <100 ug/ml at pH 7 after 5 days in absence of 10% beef serum. Format: functional, organism-based. An outline of the steps: as §1
The subject of experiment [17] is Candida albicans. The experiment in a line: Antifungal activity against Candida albicans ATCC 10231 at pH 5.6 after 20 h in absence of 10% beef serum. To be noted: ATCC 10231, 20 h.
For experiment [18], the system named is Aspergillus niger. Briefly: Antifungal activity against Aspergillus niger ATCC 1004 at pH 7 after 5 days in presence of 10% beef serum. To be noted: Aspergillus niger, ATCC 1004, 120 h; read-out: MIC. The class given is functional. An outline of the steps: as §1
Experiment [19] relates to Candida albicans. Briefly: Antifungal activity against Candida albicans ATCC 10231 at pH 7 after 20 h in absence of 10% beef serum. As to conditions: ATCC 10231, 20 h.
Experiment [20] concerns Aspergillus niger. The experiment in a line: Antifungal activity against Aspergillus niger ATCC 1004 at pH 5.6 after 5 days in absence of 10% beef serum. The class given is functional. To be noted: Aspergillus niger, ATCC 1004, 120 h; read-out: MIC. Put shortly:
as §1

For experiment [21], the system named is Aspergillus niger. The experiment in a line: Antifungal activity against Aspergillus niger ATCC 1004 at pH 7 after 5 days in absence of 10% beef serum. Format: functional. As to conditions: Aspergillus niger, ATCC 1004, 120 h; read-out: MIC. An outline of the steps: as §1
The test system of experiment [22] is Aspergillus niger. Briefly: Antifungal activity against Aspergillus niger ATCC 1004 at pH 5.6 after 5 days in presence of 10% beef serum. Format: functional. As to conditions: Aspergillus niger, ATCC 1004, 120 h; read-out: MIC. Put shortly: as §1
Experiment [23] relates to Candida albicans. The experiment in a line: Antifungal activity against Candida albicans ATCC 10231 at pH 5.6 after 20 h in presence of 10% beef serum. As to conditions: ATCC 10231, 20 h.
Experiment [24] has as its system Candida albicans. Briefly: Antifungal activity against Candida albicans ATCC 10231 at pH 7 after 20 h in presence of 10% beef serum. As to conditions: ATCC 10231, 20 h.

Converted amounts (≈) assume the structure as drawn. The source made the active and inactive calls. No cut-off for these calls is given here.

For eight compounds, inhibition and MIC results are on record in ChEMBL document CHEMBL3244142, “Antifungal properties of 2-bromo-3-fluorosuccinic acid esters and related compounds” (1977).

A word on the MIC: it is the lowest concentration that inhibits growth of the organism.

As for `CCCCCCOC(=O)[C@H](F)[C@@H](Br)C(=O)OCCCCCC` (relative stereo), the inhibition result in experiment [1], in [2], in [3], in experiment [4], in [5] and in [6] was “inactive” in each case. Further, the inhibition result in [7], in [8], in experiment [9], in experiment [10], in [11] and in experiment [12] was “inactive” in each case. In addition, the inhibition entry in experiment [13], in [14], in experiment [15] and in [16] was “inactive” in each case.

For `CCCCCCOC(=O)/C=C\C(=O)OCCCCCC`, the inhibition result in [1], in experiment [2], in [3], in experiment [4], in experiment [5] and in experiment [6] was “inactive” throughout. In addition, the inhibition entry in experiment [7], in experiment [8], in experiment [9], in experiment [10], in experiment [11] and in experiment [12] was “inactive” throughout. For the same compound, the inhibition result in experiment [13], in experiment [14], in [15] and in experiment [16] was “inactive” each time.

Consider `COC(=O)C(Br)C(C)F` (stereo not drawn), for which the inhibition entry in [1], in experiment [2], in [3], in experiment [4], in [5] and in experiment [6] was “inactive” throughout. The inhibition result in [7], in [8], in experiment [9], in [10], in [11] and in experiment [12] was “inactive” in each case. Besides, the inhibition entry in [13], in experiment [14], in experiment [15] and in experiment [16] was “inactive” each time.

As for `Nc1nc(=O)[nH]cc1F` [FLUCYTOSINE], the MIC in experiment [17] is 9 µg/mL (≈ 69.7 µM); in [18], 10 µg/mL; in [19] it was 9 µg/mL (≈ 69.7 µM); in experiment [20] it was 9 µg/mL (≈ 69.7 µM); in [21], 7 µg/mL (≈ 54.2 µM); in experiment [22], 8 µg/mL. In addition, the MIC in [23] and in experiment [24] was 14 µg/mL in each case. The inhibition result in [3], in experiment [4], in [6], in [7], in experiment [8] and in [9] was “inactive” each time. For the same compound, the inhibition result in experiment [10] and in experiment [13] was “inactive” throughout.

For the compound `COC(=O)/C=C/CC(=O)OC`, the inhibition entry in experiment [1], in experiment [2], in experiment [3], in experiment [4], in experiment [5] and in experiment [6] was “inactive” in each case. Besides, the inhibition entry in [7], in [8], in experiment [9], in [10], in experiment [11] and in [12] was “inactive” in each case. The inhibition result in experiment [13], in experiment [14], in experiment [15] and in experiment [16] was “inactive” in each case.

For `CCCCCCOC(=O)[C@@H](F)[C@@H](Br)C(=O)OCCCCCC` (relative stereo), the inhibition entry in experiment [1], in [2], in experiment [3], in experiment [4], in experiment [5] and in experiment [6] was “inactive” in each case. The inhibition result in experiment [7], in experiment [8], in [9], in experiment [10], in experiment [11] and in experiment [12] was “inactive” each time. Also, the inhibition result in experiment [13], in [14], in experiment [15] and in experiment [16] was “inactive” in each case.

Take `O=c1[nH]cc(F)c(=O)[nH]1`: the inhibition entry in experiment [1], in [2], in [3], in experiment [4], in experiment [5] and in experiment [6] was “inactive” each time. Moreover, the inhibition result in experiment [7], in experiment [8], in experiment [9], in [10], in experiment [11] and in [12] was “inactive” in each case. Also, the inhibition entry in experiment [13], in experiment [14], in [15] and in experiment [16] was “inactive” throughout.

As for `CCCCCCOC(=O)/C=C/C(=O)OCCCCCC`, the inhibition result in experiment [1], in experiment [2], in [3], in [4], in [5] and in experiment [6] was “inactive” each time. In addition, the inhibition entry in experiment [7], in experiment [8], in [9], in experiment [10], in [11] and in experiment [12] was “inactive” in each case. In addition, the inhibition entry in experiment [13], in experiment [14], in experiment [15] and in [16] was “inactive” in each case.
